A selection: hits, their analogues and other compounds. The true share with any hit is near 2.5%.
PHOSPHO1 block – PubChem AID 1565; recombinant PHOSPHO1, absorbance phosphatase assay; inhibition, % at 13.3 µM; Phosphoethanolamine/phosphocholine phosphatase (Homo sapiens), Q8TCT1; hit rate 1.1% among 290,000; in the data active = inhibition above about 60%
TbHK1 inh – Trypanosoma brucei hexokinase 1 inhibitors, primary screen, biochemical, G6PDH-coupled NADH absorbance, MLSCN library; hexokinase 1 [Trypanosoma brucei]; recombinant TbHK1, G6PDH-coupled NADH A340; inhibition, % at 10 µM; hit rate 0.11% among 220,000;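 active = inhibition of 50% or more in the single-dose primary screen; inactive = inhibition below 50%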
HKDC1 inh – HKDC1 hexokinase inhibitors, primary screen, biochemical, fluorescence, uHTS; Q2TB90; recombinant HKDC1, G6PDH/diaphorase resazurin coupled fluorescence; inhibition, % at 20 µM; hit rate 0.16% among 340,000;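 active = inhibition above about 35% when tested at 20 µM, limit read from the data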;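 also: plate controls were DMSO wells with enzyme for no effect and DMSO wells lacking enzyme for full effect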
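Assay system – recombinant HKDC1 (HK5) hexokinase enzyme, produced in-house · Input – HKDC1 at 5 µg/mL · Reagent – glucose plus 1 mM ATP as hexokinase substrates · Timing – 90 min reaction incubation at room temperature, dark · Measured by – G6PDH/diaphorase-coupled fluorescence, 1 mM NADP, 100 µM resazurin, 525/613 nm · Benchmarks – DMSO-enzyme wells negative, buffer-substituted wells positive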
PfGluPho inh – PfG6PD enzyme inhibitors, primary screen, biochemical, fluorescence intensity, uHTS; glucose-6-phosphate dehydrogenase-6-phosphogluconolactonase (Plasmodium falciparum 3D7); inhibition, % at 20 µM; PfGluPho enzyme, NADPH resazurin-diaphorase fluorescence; AID 504690, 2011; hit rate 0.78% among 350,000;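 active = inhibition reaching at least a set limit at 20 µM in the primary screen, cut at about 59% in these data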;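 also: 0% = DMSO wells with substrate and 100% = DMSO wells lacking glucose-6-phosphate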
EP2 mod – EP2 receptor modulators, cAMP readout, primary screen, cell-based, HTRF cAMP, PGE2 stimulation; induction, % at 25 µM; Prostaglandin E2 receptor EP2 subtype (Homo sapiens), P43116; hit rate 0.83% among 260,000; EP2-expressing cells, cAMP HTRF FRET, PGE2 co-stimulation;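 active = compounds whose cAMP rise, as percent of the full-agonist control response, exceeds 60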;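 also: rat C6 glioma line stably carrying human EP2 under a CMV promoter; the protocol text gives 20 µM as final concentration; 100% = response of wells given 1 µM PGE2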
EP2 antag – human EP2 receptor antagonists, primary screen, TR-FRET cAMP, C6 glioma cells; C6 glioma cells expressing human EP2; cells stimulated with saturating PGE2; inhibition, % at 25 µM; hit rate 0.52% among 260,000;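 active = percent inhibition above 40 after rounding to a whole number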;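 also: rat C6 glioma host cells with rolipram phosphodiesterase inhibitor present; the protocol text gives 20 µM as final concentration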
The depositor's hits bear a star; x = no result given.

SMILES	PHOSPHO1 block	TbHK1 inh	HKDC1 inh	PfGluPho inh	EP2 mod	EP2 antag
CCC(=O)NNC(=O)CSc1nc2ccccc2cc1CC	x	x	x	x	31	11
N[C@@H](CCC(=O)N[C@@H](CSN=O)C(=O)NCC(=O)O)C(=O)O	x	x	0	-13	x	x
CCCn1nnc(NC(=O)c2sc3ccccc3c2Cl)n1	-31	1	-1	-32	8	64*
CC1=C([N+](=O)[O-])C(c2ccccc2Cl)NC(=O)N1 (stereo not drawn)	-2	x	-8	4	x	x
Cc1cc(=O)n2c3ccccc3n(CC(O)CN3CCCC3)c2c1C#N (stereo not drawn)	62*	-33	3	-2	7	4
c1ccc(CSc2nc3ccccc3[nH]2)cc1	13	-5	-3	16	-7	2
O=C(CSc1ncc(-c2ccccc2)[nH]1)Nc1cccc(O)c1	94*	5	-9	5	-63	10
CCOc1ccc(N2C(=O)CS/C2=C(\C(Cl)=C(Cl)Cl)[N+](=O)[O-])cc1	86*	-8	3	-4	4	3
Cc1ccc(C)c(-c2csc(N)c2C(=O)OC(C)C)c1	-6	8	-5	25	63*	16
COc1ccc(CC(=O)OCc2cc3ccc(C)cc3[nH]c2=O)cc1	61*	-2	14	14	-18	14
Cc1cc2c(cc3c(=O)n(CC(=O)N(C)CCc4ccccn4)nc(C)n32)s1	x	x	x	x	-23	x
COc1ccc2cc1Oc1ccc(cc1)C[C@H]1c3cc(c(OC)cc3CCN1C)Oc1c(OC)c(OC)cc3c1[C@@H](C2)N(C)CC3	x	x	-12	45	-12	59*
Cc1onc(-c2ccccc2Cl)c1C(=O)NC(=S)NCC(=O)c1ccccc1	63*	-1	11	-1	21	9
CSc1ccccc1N=Cc1nc(-c2ccccc2)oc1O	28	8	8	-1	61*	9
NC(=O)c1cc(C(=O)c2ccc(Cl)cc2)c[nH]1	-31	-3	-2	-12	5	5
Cn1c(=O)c2c(nc(N/N=C/c3ccccc3C(=O)O)n2C)n(C)c1=O	x	x	x	x	17	44*
Cc1nc(NC(=O)CCN2C(=O)C3CC=CCC3C2=O)sc1C (stereo not drawn)	61*	x	-2	10	x	x
Cn1cc(Cl)c(-c2n[nH]c(=S)n2-c2ccc(F)cc2)n1	3	-2	-10	13	44	10
C=CC[n+]1c(-c2ccc(OC)cc2)csc1NNC(=O)Nc1ccccc1	66*	-1	17	7	-45	0
COc1ccc(CCn2nnnc2CN2CCN(c3ccc(F)cc3)CC2)cc1OC	x	x	x	x	-14	4
Cc1ccc(-c2cc3ccccc3nc2N2CCCC2)cc1	10	-3	1	0	62*	11
C[N+]1=C2CCCCCN2C(O)(c2ccccc2)C1 (stereo not drawn)	86*	0	-9	6	-5	5
Nc1nc(-c2ccco2)cs1	93*	-1	-4	4	-9	14
CCOc1ccc(N(CC(=O)Nc2ccccc2)S(C)(=O)=O)cc1	80*	-1	-9	8	-32	7
OC[C@@H]1O[C@H](N2CCN([C@@H]3O[C@H](CO)[C@@H](O)[C@H](O)[C@H]3O)CC2)[C@@H](O)[C@H](O)[C@H]1O	x	x	x	x	15	49*
SMILES	PHOSPHO1 block	TbHK1 inh	HKDC1 inh	PfGluPho inh	EP2 mod	EP2 antag
O=C(/C=C/c1cccs1)N1CCCCC1	4	-7	-14	-1	-4	5
CN(C(=O)CSc1nnc(Cc2cccc3ccccc23)n1N)C1CCS(=O)(=O)C1 (stereo not drawn)	88*	-10	-7	-7	4	5
COc1cc(C(=O)NC(=S)Nc2ccc(Cl)c(-c3nc4ccccc4o3)c2)cc(OC)c1OC	x	x	x	x	-21	9
Cc1nc(C/C(=N\Nc2ccccc2)c2ccc(O)cc2O)cs1	17	-20	-4	43	64*	3
Cn1c(=O)c(C(=O)Nc2ncccc2O)c(O)c2ccccc21	82*	-9	-5	-6	0	10
O=C1c2ccccc2-c2cccc(C(=O)N3CCN(C(=O)c4ccccc4)CC3)c21	60*	-12	7	8	-20	12
CC(C)(C)NC(=O)C1CCCN(S(=O)(=O)c2ccc(Cl)cc2)C1 (stereo not drawn)	x	x	x	x	-28	9
COc1cc(/C=C/C(=O)c2c(O)cc(C)oc2=O)cc(OC)c1O	80*	-34	3	33	23	12
O=C(O)c1ccc(-n2ccnc2)c([N+](=O)[O-])c1	0	0	-4	-4	34	3
Cc1ccc(C)c(NC(=O)Cn2cc(C(=O)C(C)C)c3ccccc32)c1	x	x	x	x	4	5
Cn1c(CO)cnc1SCc1ccc(F)cc1	33	2	4	2	10	5
CNC(=O)CSc1nnc(-c2ccccc2)n1C1CCCCC1	x	x	x	x	-47	14
CCOC(=O)c1c(C)oc2c1c(C(c1cccnc1)N1CCOCC1)c(O)c1ccccc12 (stereo not drawn)	79*	-10	13	-5	22	13
Cc1ccc(C)c2[nH]c(=O)c(C(c3nnnn3Cc3ccccc3)N3CCCCCC3)cc12 (stereo not drawn)	x	x	x	x	75*	15
COC(=O)CSc1ccc2nnc(-c3ccc(OC)c(OC)c3)n2n1	-12	-9	1	3	-4	16
Cc1ccc(C2NC(=O)c3c(sc(C)c3C)N2)c(O)c1 (stereo not drawn)	104*	-15	2	34	-9	6
COc1nccnc1NS(=O)(=O)c1ccc(NC(=S)NC(=O)/C=C/c2ccc(F)cc2)cc1	-16	-4	5	6	-64	66*
FC(F)(F)c1nc2nc(Cl)c(Cl)nc2n1CCCN1CCOCC1	x	x	x	-12	7	46*
CCCCNC(=O)c1ccc2nc(-c3ccco3)c(-c3ccco3)nc2c1	-9	-1	19	44	-11	14
Nc1nnc(COc2ccc(Br)cc2Br)s1	3	-2	-7	-1	-16	6
O=C(O)CC(Cn1[nH]nnc1=S)c1ccccc1 (stereo not drawn)	94*	0	5	23	1	4
CCSc1ccc2cc(OC)ccc2[n+]1CC	27	-8	-11	9	-9	2
CCCCCC1C(=O)CCC1CC(=O)O (stereo not drawn)	x	x	x	x	24	12
COc1ccc(NC(=S)NC(=O)/C=C/c2ccc(F)cc2)cc1	31	x	-7	3	x	x
CC1(OC(=O)C2CCCC2)C(=O)C=C2C=C(c3ccsc3)N(C3CCCCC3)C=C2C1=O (stereo not drawn)	31	-18	16	42	9	3
